From ChEMBL document CHEMBL1149444, “Discovery of imidazo[1,2-b][1,2,4]triazines as GABA(A) alpha2/3 subtype selective agonists for the treatment of anxiety” (J Med Chem, 2006)
Calls of active or inactive are those of the source. The calls are words filed in the database; no cut-off is given here.

Experiments:
[1] = target: T1, GABA-A receptor; alpha-2/beta-3/gamma-2 (Homo sapiens, UniProt P18507+P28472+P47869); assay: Displacement of [3H] Ro15-1788 from recombinant human GABAA alpha2 receptor plus beta-3-gamma-2 expressed in L(tk-) cells; type: cell-based
T1 sequence (P18507 whole entry): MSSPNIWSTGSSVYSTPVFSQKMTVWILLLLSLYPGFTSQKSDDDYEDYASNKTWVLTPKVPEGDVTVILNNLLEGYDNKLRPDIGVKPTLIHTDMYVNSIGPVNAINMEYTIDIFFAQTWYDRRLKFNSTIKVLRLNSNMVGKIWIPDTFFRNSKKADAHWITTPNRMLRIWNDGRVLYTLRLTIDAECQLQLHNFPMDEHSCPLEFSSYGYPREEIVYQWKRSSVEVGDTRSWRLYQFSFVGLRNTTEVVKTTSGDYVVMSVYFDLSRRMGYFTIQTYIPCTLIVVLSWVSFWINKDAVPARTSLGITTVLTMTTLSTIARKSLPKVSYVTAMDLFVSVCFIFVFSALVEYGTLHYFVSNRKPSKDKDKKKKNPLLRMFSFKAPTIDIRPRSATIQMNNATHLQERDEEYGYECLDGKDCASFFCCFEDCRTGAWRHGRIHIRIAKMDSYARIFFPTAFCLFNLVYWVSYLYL
T1 sequence (P28472 whole entry): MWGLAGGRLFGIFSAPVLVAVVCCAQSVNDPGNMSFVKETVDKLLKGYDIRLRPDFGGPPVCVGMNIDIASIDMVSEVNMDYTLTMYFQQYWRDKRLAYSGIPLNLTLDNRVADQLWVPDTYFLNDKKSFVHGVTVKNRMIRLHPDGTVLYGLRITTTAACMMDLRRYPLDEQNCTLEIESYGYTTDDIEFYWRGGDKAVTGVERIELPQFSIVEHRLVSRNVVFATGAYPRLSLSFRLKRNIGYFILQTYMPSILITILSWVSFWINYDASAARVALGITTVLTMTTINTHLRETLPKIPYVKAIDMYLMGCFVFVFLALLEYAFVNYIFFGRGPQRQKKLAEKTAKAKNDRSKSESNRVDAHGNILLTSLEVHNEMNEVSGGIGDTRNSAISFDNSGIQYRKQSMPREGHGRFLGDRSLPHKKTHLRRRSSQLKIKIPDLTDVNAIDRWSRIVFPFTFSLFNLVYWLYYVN
T1 sequence (P47869 whole entry): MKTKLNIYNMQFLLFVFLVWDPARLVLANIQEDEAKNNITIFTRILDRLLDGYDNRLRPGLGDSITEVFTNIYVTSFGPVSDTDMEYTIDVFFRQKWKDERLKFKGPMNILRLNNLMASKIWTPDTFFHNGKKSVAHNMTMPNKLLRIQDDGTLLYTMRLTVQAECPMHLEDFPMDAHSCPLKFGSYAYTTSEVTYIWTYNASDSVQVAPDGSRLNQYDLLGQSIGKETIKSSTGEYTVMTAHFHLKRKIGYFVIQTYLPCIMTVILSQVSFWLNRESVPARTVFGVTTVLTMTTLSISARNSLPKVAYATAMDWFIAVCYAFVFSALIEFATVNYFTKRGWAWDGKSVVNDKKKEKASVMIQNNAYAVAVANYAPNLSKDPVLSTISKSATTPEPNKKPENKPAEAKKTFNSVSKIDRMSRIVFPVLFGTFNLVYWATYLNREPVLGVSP

[2] = Volume of distribution in dog at 1 mg/kg, iv or 1 mg/kg, po; type: ADME, organism-based, Canis lupus familiaris; details: in vivo, read-out: Vdss
Summary of the method: (§1)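 Pharmacokinetics in rat, dog or rhesus after 1 mg/kg iv and 1 mg/kg po dosing. Plasma clearance (mL/min/kg), half-life (h), volume of distribution (L/kg) and oral bioavailability (%) were derived.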

Mus musculus = assay: Impairment in mouse rotarod assay upto 10 mg/kg, po; type: functional, organism-based; set-up: dose 10 mg/kg
Summary of the method: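 Mouse rotarod test for sedation or myorelaxation after oral dosing up to 10 mg/kg. n = 8 per group. Significance versus vehicle at p < 0.05.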

Squirrel monkey = assay: Anxiolytic effect in squirrel monkey conditioned emotional response test at 0.3 mg/kg, po; type: functional, organism-based; set-up: dose 0.3 mg/kg; details: Saimiri sciureus
Summary of the method: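 Squirrel monkeys dosed po in 0.5% methyl cellulose vehicle. Anxiolysis was read as reversal of the suppression of lever pressing caused by a light cue signalling possible electric shock. Sedation was read as the rate of lever pressing for fruit juice reward on an RPI30 schedule. n = 10-11 per group, p < 0.05 versus vehicle.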

[3] = Plasma clearance in dog at 1 mg/kg, iv or 1 mg/kg, po; type: ADME, organism-based, Canis lupus familiaris; summary of the method: as §1

## CC(C)(O)c1cnn2c(-c3ccc(F)c(-c4c(F)cccc4C#N)c3)cnc2n1
[1]
  Ki: 1.8 nM
[2]
  Vd: 1.9 L/kg
Mus musculus
  Activity: inactive
Squirrel monkey
  Activity: Active
[3]
  clearance: 4.6 mL/min/kg
